# Screens (PubChem)
# DDE Tn6 FP inh – inhibitors of Tn6 peptide binding to human fibrin DD(E) | Fibrin DD(E) TRITC-Tn6 fluorescence polarization displacement | inhibition, % at 8.3 µM | actives 0.21% (n = 370,000) | AID 720509;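 active = inhibition above a per-campaign cutoff: mean of compounds within control limits plus 3 SD, cut at about 15% in these data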;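 note: 0% = median of all compound wells on the plate and 100% = blocking peptide control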
# Target sequence (P02675 whole entry, looked up): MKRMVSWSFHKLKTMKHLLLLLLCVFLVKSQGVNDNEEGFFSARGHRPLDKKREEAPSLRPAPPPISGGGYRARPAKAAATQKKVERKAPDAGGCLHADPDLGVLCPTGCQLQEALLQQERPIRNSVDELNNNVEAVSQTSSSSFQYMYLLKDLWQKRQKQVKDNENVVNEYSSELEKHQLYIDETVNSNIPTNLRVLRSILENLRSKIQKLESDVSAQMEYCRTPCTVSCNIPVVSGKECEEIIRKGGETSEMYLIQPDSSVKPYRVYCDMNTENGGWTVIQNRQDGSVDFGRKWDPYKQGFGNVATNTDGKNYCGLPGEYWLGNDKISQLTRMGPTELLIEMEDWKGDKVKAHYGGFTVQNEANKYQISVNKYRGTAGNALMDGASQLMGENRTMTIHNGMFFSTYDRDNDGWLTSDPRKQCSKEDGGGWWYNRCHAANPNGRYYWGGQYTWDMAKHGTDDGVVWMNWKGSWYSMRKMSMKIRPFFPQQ
# NRP1-CendR mod – NRP-1/CendR interaction modulation | AID 602438 | actives 0.85% (n = 360,000) | O14786 | inhibition, % at 25 µM | FAM-RPARPAR peptide binding to NRP-1, fluorescence polarization;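 active = inhibition or corrected inhibition above about 18%, plus a signal ratio from 0.5 to 1.5, limit read from the data, passing the limit was not always enough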
# aDG glyco up – increases alpha dystroglycan glycosylation. Pro5-aDG cells, alpha-DG glycosylation AlphaScreen (IIH6); 0% Pro5, 100% B10-LARGE cell signal. activation, % at 10 µM. actives 0.22% (n = 360,000);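 active = activation of at least 8% versus controls, or a plate z-score of at least 8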;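 note: Pro5 are CHO cells carrying HIG-tagged alpha-DG that lacks glycosylation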
# DDE Tn7 FP inh – DD(E)-Tn7 binding inhibition, primary FP screen | P02675 | actives 0.13% (n = 370,000) | AID 720508 | inhibition, % at 8.3 µM | FP displacement of FITC-Tn7 peptide from fibrin DD(E); 0% = median of compound wells per plate;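 active = inhibition above the mean of compounds falling within the control limits plus 3 SD of them, cut at about 14% in these data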;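 note: 0% = plate median of compound wells and 100% = 10 µM Aha-Tn7 peptide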
#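 Assay system: human fibrin DD(E). Input: DD(E) 2 µM final. Medium: Tris buffer with calcium and detergent, pH 7.8. Compound dosing: single point at 8.3 µM. Timing: 10 min plus 3 h, room temperature. Technique: fluorescence polarization of the labelled Tn7 tracer. Read-out: percent inhibition. Replicates: singlicate testing.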
# Starred values were filed as active, the others as inactive; x = not tested or not shown. Compounds with a hit are over-represented: about 1.3% of the library has one in this group of screens.
SMILES,DDE Tn6 FP inh,NRP1-CendR mod,aDG glyco up,DDE Tn7 FP inh
Cn1ccnc1SCC(=O)Nc1ccc([N+](=O)[O-])cn1,5.5,3.0,0.0,-0.7
O=C(Nc1ccc(-c2ccc(N3CCCCC3)nn2)cc1)c1ccco1,0.5,0.1,-0.1,-3.9
COCCN(CC1CCCN(C2Cc3ccccc3C2)C1)C(=O)c1cccc(C)c1 (configuration not stated),6.2,-1.1,-0.2,3.5
CC[C@H](C)/C=C(C)/C=C/c1cc2c(cn1)C(=O)[C@@](C)(OC(C)=O)C(O)=C2Cl,0.2,-8.5,0.0,-2.4
O=C(NCCCN1CCOCC1)C1CC(=O)N(CCc2ccccc2)C1 (configuration not stated),-1.3,1.0,-0.1,-1.9
COc1ccc(-n2nnnc2C(CCc2ccccc2)N2CCN(C/C=C/c3ccccc3)CC2)cc1 (configuration not stated),10.6,24.0*,-0.4,0.2
CC1=C[C@@H]2[C@H]3C(=O)N(Cc4ccccc4)C(=O)[C@H]3[C@@H]1[C@@H]1O[C@@]3(C(=O)N(C)c4ccccc43)C3=C(CCCC3=O)N21,-6.0,x,x,-4.1
OCCCc1n[nH]c(=S)n1-c1ccccc1,-7.3,23.4*,-0.4,0.1
Cc1ccc(NS(=O)(=O)c2ccc(C(=O)N3CCN(c4ccccn4)CC3)cc2)cc1,0.3,19.5,6.3*,4.2
c1cnc2c(-c3ccc4nccn4c3)cccc2c1,-2.6,1.9,-0.2,-7.5
COc1ccccc1-n1c(SCC(=O)N2CCCC2)nnc1-c1ccccc1,-1.5,21.1*,0.1,-1.1
CCc1ccc(NS(=O)(=O)c2c(C(=O)N3CCOCC3)c(C)n(C)c2C)cc1,1.7,-9.0,-0.1,-3.5
COc1ccc(-c2nnc(SCC(=O)NN=Cc3c(O)ccc4ccccc34)n2-c2ccc(OC)cc2)cc1,-8.1,x,x,4.4
Cc1cc(N/N=C/c2ccc([N+](=O)[O-])o2)nc2ccccc12,1.6,-36.3,8.2*,9.8
COc1ccc(-n2c(C)cc(C(=O)CSc3ccc(NC(C)=O)cc3)c2C)cc1,9.7,42.4*,0.0,1.9
Cn1c(=O)c2c(nc(CN3CCN(C(=O)c4ccco4)CC3)n2Cc2ccccc2F)n(C)c1=O,-2.6,-16.2,0.0,8.2
CCCCNC(=O)[C@H]1C[C@H]1[C@@H](O)[C@H](CO)NC(=O)[C@H](CC(C)C)NC(=O)OC(C)(C)C,x,33.8*,-0.2,x
Cc1ccc(C(=O)N/C(=C\c2ccccc2)C(=O)NCCCn2ccnc2)cc1,-6.3,22.8*,0.2,-3.3
COCC(C)n1c(C)cc(C(=O)COC(=O)c2ccc3c(c2)NC(=O)CS3)c1C (configuration not stated),0.7,29.9*,-0.3,5.6
Clc1ccc2nc3c4ccccc4cnn3c2c1,5.0,-0.2,0.3,1.9
O=C(NCC1COCCO1)C1CCN(S(=O)(=O)c2cccc3ccccc23)CC1 (configuration not stated),3.8,x,x,0.3
CN(C(=O)Cn1cc(C(F)(F)F)cc(Cl)c1=O)C1CCS(=O)(=O)C1 (configuration not stated),5.4,0.8,-0.1,0.0
COc1ccc(Cc2c(C3CCCCC3)nc3c(Cl)cc(C(F)(F)F)cn23)c(C)c1,-4.3,-13.1,-0.3,2.5
CC(C)(C)S(=O)(=O)N1C[C@H]2CC(=O)C=C2[C@@H]1CCO,-2.1,x,x,-1.2
CC(C)NS(=O)(=O)c1ccc2c(c1)oc(=O)n2C,2.7,21.9*,-0.2,3.2
SMILES,DDE Tn6 FP inh,NRP1-CendR mod,aDG glyco up,DDE Tn7 FP inh
Cc1ccc(-n2c(C)cc(C)c(C#N)c2=O)cc1C,-0.2,29.6*,-0.3,-5.7
CCCOc1ccc(-c2nc(C#N)c(N3CCN(C)CC3)o2)cc1,-4.9,34.1*,0.4,4.5
COc1nnc(-c2ccc(C(=O)N3C[C@@H]4C[C@H](C3)c3cccc(=O)n3C4)cc2)c2ccccc12,2.3,19.2*,0.0,7.5
Cc1c[nH]c2cccc(-c3c(Cl)cccc3Cl)c12,-7.1,x,x,3.2
CCn1c(=NC(=O)CSCC(=O)Nc2nccs2)sc2ccccc21,3.0,31.7*,0.3,4.1
Cc1[nH]n(-c2ccccc2)c(=S)c1C=Nc1cccc([N+](=O)[O-])c1,-1.4,24.5*,-0.1,0.9
CC[C@@]12C(=O)N(c3ccc(OC)cc3)C(=O)N1[C@H](c1cccc(C)c1)[C@@H]1C(=O)N(Cc3ccccc3)C(=O)[C@@H]12,x,34.8*,0.2,x
CC(C)(C)C(=O)N1CCC[C@]2(CC[C@H](CCC#N)O2)C1,-3.8,x,x,-2.7
CCCNC(=O)C1(CC2CC(c3ccccc3)=NO2)CCN(C(=O)c2ccccc2)CC1 (configuration not stated),5.0,27.4*,0.2,3.9
CCCCCCCC(=O)N/N=C/c1ccc([N+](=O)[O-])o1,0.6,7.7,0.9,6.1
CCN(C)c1ccc(/C=N\n2nnnc2N)cc1,-3.6,-5.7,0.0,2.0
COc1ccc(CN2CCN(C(=O)c3ccc(S(=O)(=O)NCc4ccco4)cc3)CC2)cc1F,0.7,29.7*,0.0,-8.9
O=C(COC(=O)C12CC3CC(CC(C3)C1)C2)Nc1nc2c(F)c(F)c(F)cc2s1,-7.1,30.9*,-0.2,1.2
CC1CCN(CC(=O)Nc2ccccc2-c2ccccc2)CC1,-4.2,36.3*,0.1,1.9
NC(=O)C1CCCN(C(=O)c2ccc3c(c2)NC(=O)CS3)C1 (configuration not stated),-4.6,5.4,0.0,-0.8
CCCNS(=O)(=O)c1cccc(C(=O)NNC(=O)c2cc(C)oc2C)c1,-4.0,6.7,-0.3,4.9
CC(C)NC(=O)COc1coc(CN2CCN(c3ccccc3)CC2)cc1=O,5.2,23.2*,0.0,-1.0
Cc1ccc(NS(=O)(=O)c2c(C(=O)N3CCCCCC3)c(C)n(C)c2C)c(C)c1,2.9,26.2*,-0.1,1.2
CC(C)C[C@H]1COc2cccc(N3CCOCC3)c2S(=O)(=O)N1,-1.3,x,x,3.4
COc1ccc(S(=O)(=O)N2CCOC2CNC(=O)C(=O)NCc2ccc3c(c2)OCO3)cc1 (configuration not stated),3.6,23.4*,0.0,-7.4
O=C(CCc1ccc(Oc2cc([N+](=O)[O-])cc([N+](=O)[O-])c2)cc1)N1CCCCCC1,0.0,26.0*,2.1,1.3
Cc1ccc(NCN2C(=O)c3ccccc3C2=O)c(C)n1,-3.9,x,x,5.9
COCC(=O)OC1CCn2c1nc1c2C(=O)C(C)=C(NC(C)=O)C1=O (configuration not stated),2.0,44.9*,7.5,1.6
COC(=O)CN1CCN(C(=O)c2csc(-c3ccccc3)n2)CC1,3.6,x,x,-3.8
C=CCN1C=C2C(=O)C(C)(OC(=O)c3cnc4ccccc4n3)C(=O)C=C2C=C1/C=C/COC (configuration not stated),1.3,31.4*,-0.1,3.4
CCCCCOc1ccc(/C=c2\sc3nc(=O)c(-c4ccccc4)nn3c2=O)cc1OC,0.2,-23.9,-0.1,4.1
